# Tested on: not listed separately
# Assay: Cytotoxicity against doxorubicin-resistant human K562/Adr cells
# Type: functional, cell-based
# Settings: not given
# Method in brief: (§1)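 K562/Adr cells, a doxorubicin-resistant leukemia line, were grown in RPMI1640 with 10% FBS and 0.5 µM doxorubicin at 37 °C under humidified 5% CO2. Cytotoxicity was expressed as IC50 in µg/mL.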
row,Structure (SMILES),IC50 [µg/mL]
1,C=C1[C@@H](OC(=O)C(C)CC)C=C[C@@]2(C)CC[C@@H]3[C@@H](OC(=O)[C@@H]3C)[C@H]12 (some centres not stated),> 100
2,C/C=C(\C)C(=O)O[C@H]1C[C@](C)(O)C2CC=C(C)[C@H]2[C@@H]2OC(=O)[C@H](C)[C@@H]21 (some centres not stated),> 100
3,C=C1C=C[C@@H](OC(=O)/C(C)=C/C)[C@@]2(C)CC[C@@H]3[C@@H](OC(=O)[C@@H]3C)[C@H]12 [OOPODIN],25.4
4,C=C1C=C[C@@H](OC(=O)/C(C)=C/C)[C@@]2(C)CC[C@@H]3[C@@H](OC(=O)[C@]3(C)O)[C@H]12,> 100
5,C=C1C(=O)O[C@@H]2[C@H]1CC[C@]1(C)[C@H](OC(=O)/C(C)=C/C)C=CC(=C)[C@@H]21 [DEHYDROOOPODIN],> 100
6,C=C1[C@H]2O[C@H]2[C@@H](OC(=O)/C(C)=C/C)[C@@]2(C)CC[C@@H]3[C@@H](OC(=O)[C@@]3(O)COC(=O)/C(C)=C\C)[C@H]12,> 100
7,COc1cccc2c1C(=O)c1c(O)c3c(c(O)c1C2=O)C[C@@](O)(C(=O)CO)C[C@@H]3O[C@H]1C[C@H](N)[C@H](O)[C@H](C)O1 [DOXORUBICIN],15.3

# Tested on: KB
# Assay: Cytotoxicity against human KB cells
# Type: functional, cell-based
# Settings: not given
# Method in brief: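 KB human epidermoid carcinoma cells were grown in DMEM with 10% FBS at 37 °C under humidified 5% CO2. Cytotoxicity was given as IC50 in µg/mL.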
row,Structure (SMILES),IC50 [µg/mL]
1,C=C1[C@@H](OC(=O)C(C)CC)C=C[C@@]2(C)CC[C@@H]3[C@@H](OC(=O)[C@@H]3C)[C@H]12 (some centres not stated),> 100
2,C/C=C(\C)C(=O)O[C@H]1C[C@](C)(O)C2CC=C(C)[C@H]2[C@@H]2OC(=O)[C@H](C)[C@@H]21 (some centres not stated),> 100
3,C=C1C=C[C@@H](OC(=O)/C(C)=C/C)[C@@]2(C)CC[C@@H]3[C@@H](OC(=O)[C@@H]3C)[C@H]12 [OOPODIN],34.7
4,C=C1C=C[C@@H](OC(=O)/C(C)=C/C)[C@@]2(C)CC[C@@H]3[C@@H](OC(=O)[C@]3(C)O)[C@H]12,> 100
5,C=C1C(=O)O[C@@H]2[C@H]1CC[C@]1(C)[C@H](OC(=O)/C(C)=C/C)C=CC(=C)[C@@H]21 [DEHYDROOOPODIN],46.1
6,C=C1[C@H]2O[C@H]2[C@@H](OC(=O)/C(C)=C/C)[C@@]2(C)CC[C@@H]3[C@@H](OC(=O)[C@@]3(O)COC(=O)/C(C)=C\C)[C@H]12,91.4
7,COc1cccc2c1C(=O)c1c(O)c3c(c(O)c1C2=O)C[C@@](O)(C(=O)CO)C[C@@H]3O[C@H]1C[C@H](N)[C@H](O)[C@H](C)O1 [DOXORUBICIN],0.22

# Biological target: ATP-dependent translocase ABCB1 (Homo sapiens, UniProt P08183)
# Sequence (P08183 whole entry): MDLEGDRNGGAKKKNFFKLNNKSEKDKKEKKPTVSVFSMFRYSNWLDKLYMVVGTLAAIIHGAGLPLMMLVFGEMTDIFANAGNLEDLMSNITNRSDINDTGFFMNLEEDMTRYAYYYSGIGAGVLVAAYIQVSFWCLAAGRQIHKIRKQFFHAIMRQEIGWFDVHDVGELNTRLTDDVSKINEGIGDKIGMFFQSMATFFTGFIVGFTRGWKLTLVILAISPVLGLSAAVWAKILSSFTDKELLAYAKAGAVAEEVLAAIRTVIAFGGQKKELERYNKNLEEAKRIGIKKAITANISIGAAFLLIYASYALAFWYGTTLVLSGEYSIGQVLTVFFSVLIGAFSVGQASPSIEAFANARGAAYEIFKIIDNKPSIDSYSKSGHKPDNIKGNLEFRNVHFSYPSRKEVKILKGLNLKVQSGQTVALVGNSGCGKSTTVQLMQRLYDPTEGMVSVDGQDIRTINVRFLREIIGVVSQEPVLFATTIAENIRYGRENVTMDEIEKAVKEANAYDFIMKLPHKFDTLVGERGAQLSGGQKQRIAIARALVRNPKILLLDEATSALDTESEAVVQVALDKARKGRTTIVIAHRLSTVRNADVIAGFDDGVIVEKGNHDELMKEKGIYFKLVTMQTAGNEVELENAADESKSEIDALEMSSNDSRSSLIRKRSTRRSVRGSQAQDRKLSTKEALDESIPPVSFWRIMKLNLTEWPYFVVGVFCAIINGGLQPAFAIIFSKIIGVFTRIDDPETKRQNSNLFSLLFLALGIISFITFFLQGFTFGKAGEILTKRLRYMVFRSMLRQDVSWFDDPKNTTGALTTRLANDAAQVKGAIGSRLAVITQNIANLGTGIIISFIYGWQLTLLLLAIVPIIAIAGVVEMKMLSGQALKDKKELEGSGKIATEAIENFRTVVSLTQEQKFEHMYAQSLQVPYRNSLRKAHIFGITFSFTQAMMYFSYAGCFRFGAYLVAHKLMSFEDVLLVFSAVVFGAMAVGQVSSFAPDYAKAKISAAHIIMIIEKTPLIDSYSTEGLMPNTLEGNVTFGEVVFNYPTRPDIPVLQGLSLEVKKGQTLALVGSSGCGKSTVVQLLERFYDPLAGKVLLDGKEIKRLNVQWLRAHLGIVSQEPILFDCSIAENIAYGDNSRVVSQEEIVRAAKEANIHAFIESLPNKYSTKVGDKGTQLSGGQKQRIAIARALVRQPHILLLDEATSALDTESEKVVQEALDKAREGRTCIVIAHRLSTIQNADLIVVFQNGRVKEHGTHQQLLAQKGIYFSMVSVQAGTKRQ
# Assay: Effect on P-glycoprotein expressed in KB-C2 cells assessed as increase in accumulation of rhodamine 123 at 50 uM
# Type: cell-based
# Settings: kb-c2, 50 µM
# Method in brief: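 For P-gp substrate accumulation, KB-C2 cells were incubated 2 h with 20 µM rhodamine 123 plus sample, then washed and lysed in 0.1% Triton X-100 in PBS. Retained fluorescence was measured and accumulation expressed as a percentage increase.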
row,Activity [%],Structure (SMILES)
1,114,C/C=C(\C)C(=O)O[C@H]1C[C@](C)(O)C2CC=C(C)[C@H]2[C@@H]2OC(=O)[C@H](C)[C@@H]21 (some centres not stated)
2,169,C=C1[C@H]2O[C@H]2[C@@H](OC(=O)/C(C)=C/C)[C@@]2(C)CC[C@@H]3[C@@H](OC(=O)[C@@]3(O)COC(=O)/C(C)=C\C)[C@H]12

# Tested on: not listed separately
# Assay: Cytotoxicity against multidrug-resistant human KB-C2 cells
# Type: functional, cell-based
# Settings: not given
# Method in brief: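 KB-C2, a multidrug-resistant KB subline, was maintained in DMEM with 10% FBS and 5 µM colchicine at 37 °C under humidified 5% CO2. Cytotoxicity was reported as IC50 in µg/mL.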
row,Structure (SMILES),IC50 [µg/mL]
1,C=C1[C@@H](OC(=O)C(C)CC)C=C[C@@]2(C)CC[C@@H]3[C@@H](OC(=O)[C@@H]3C)[C@H]12 (some centres not stated),> 100
2,C/C=C(\C)C(=O)O[C@H]1C[C@](C)(O)C2CC=C(C)[C@H]2[C@@H]2OC(=O)[C@H](C)[C@@H]21 (some centres not stated),> 100
3,C=C1C=C[C@@H](OC(=O)/C(C)=C/C)[C@@]2(C)CC[C@@H]3[C@@H](OC(=O)[C@@H]3C)[C@H]12 [OOPODIN],24.7
4,C=C1C=C[C@@H](OC(=O)/C(C)=C/C)[C@@]2(C)CC[C@@H]3[C@@H](OC(=O)[C@]3(C)O)[C@H]12,> 100
5,C=C1C(=O)O[C@@H]2[C@H]1CC[C@]1(C)[C@H](OC(=O)/C(C)=C/C)C=CC(=C)[C@@H]21 [DEHYDROOOPODIN],56.9
6,C=C1[C@H]2O[C@H]2[C@@H](OC(=O)/C(C)=C/C)[C@@]2(C)CC[C@@H]3[C@@H](OC(=O)[C@@]3(O)COC(=O)/C(C)=C\C)[C@H]12,98
7,COc1cccc2c1C(=O)c1c(O)c3c(c(O)c1C2=O)C[C@@](O)(C(=O)CO)C[C@@H]3O[C@H]1C[C@H](N)[C@H](O)[C@H](C)O1 [DOXORUBICIN],> 100

# Tested on: not listed separately
# Assay: Cytotoxicity against multidrug-resistant human KB-C2 cells in presence of 2.5 uM colchicine
# Type: functional, cell-based
# Settings: not given
# Method in brief: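 KB-C2 cells were kept in DMEM with 10% FBS and 5 µM colchicine, then tested for cytotoxicity with 2.5 µM colchicine added during exposure to samples. IC50 was given in µg/mL.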
row,Structure (SMILES),IC50 [µg/mL]
1,C/C=C(\C)C(=O)O[C@H]1C[C@](C)(O)C2CC=C(C)[C@H]2[C@@H]2OC(=O)[C@H](C)[C@@H]21 (some centres not stated),25.4
2,C=C1C=C[C@@H](OC(=O)/C(C)=C/C)[C@@]2(C)CC[C@@H]3[C@@H](OC(=O)[C@@H]3C)[C@H]12 [OOPODIN],13.8
3,C=C1C(=O)O[C@@H]2[C@H]1CC[C@]1(C)[C@H](OC(=O)/C(C)=C/C)C=CC(=C)[C@@H]21 [DEHYDROOOPODIN],55.8
4,C=C1[C@H]2O[C@H]2[C@@H](OC(=O)/C(C)=C/C)[C@@]2(C)CC[C@@H]3[C@@H](OC(=O)[C@@]3(O)COC(=O)/C(C)=C\C)[C@H]12,48.3

# Tested on: K562
# Assay: Cytotoxicity against multidrug-resistant human K562 cells
# Type: functional, cell-based
# Settings: in the assay text read “human K562 cells” for “multidrug-resistant human K562 cells”
# Method in brief: as §1
row,Structure (SMILES),IC50 [µg/mL]
1,C=C1[C@@H](OC(=O)C(C)CC)C=C[C@@]2(C)CC[C@@H]3[C@@H](OC(=O)[C@@H]3C)[C@H]12 (some centres not stated),> 100
2,C/C=C(\C)C(=O)O[C@H]1C[C@](C)(O)C2CC=C(C)[C@H]2[C@@H]2OC(=O)[C@H](C)[C@@H]21 (some centres not stated),> 100
3,C=C1C=C[C@@H](OC(=O)/C(C)=C/C)[C@@]2(C)CC[C@@H]3[C@@H](OC(=O)[C@@H]3C)[C@H]12 [OOPODIN],35.1
4,C=C1C=C[C@@H](OC(=O)/C(C)=C/C)[C@@]2(C)CC[C@@H]3[C@@H](OC(=O)[C@]3(C)O)[C@H]12,> 100
5,C=C1C(=O)O[C@@H]2[C@H]1CC[C@]1(C)[C@H](OC(=O)/C(C)=C/C)C=CC(=C)[C@@H]21 [DEHYDROOOPODIN],36.8
6,C=C1[C@H]2O[C@H]2[C@@H](OC(=O)/C(C)=C/C)[C@@]2(C)CC[C@@H]3[C@@H](OC(=O)[C@@]3(O)COC(=O)/C(C)=C\C)[C@H]12,> 100
7,COc1cccc2c1C(=O)c1c(O)c3c(c(O)c1C2=O)C[C@@](O)(C(=O)CO)C[C@@H]3O[C@H]1C[C@H](N)[C@H](O)[C@H](C)O1 [DOXORUBICIN],0.45

# Tested on: MCF7
# Assay: Cytotoxicity against human MCF7 cells
# Type: functional, cell-based
# Settings: not given
# Method in brief: (§2)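 MCF7 breast and COLO205 colon carcinoma cells were cultured in RPMI1640 with 10% FBS at 37 °C in humidified 5% CO2-95% air. Cytotoxicity was read as IC50 in µg/mL.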
row,Structure (SMILES),IC50 [µg/mL]
1,C=C1[C@@H](OC(=O)C(C)CC)C=C[C@@]2(C)CC[C@@H]3[C@@H](OC(=O)[C@@H]3C)[C@H]12 (some centres not stated),> 100
2,C/C=C(\C)C(=O)O[C@H]1C[C@](C)(O)C2CC=C(C)[C@H]2[C@@H]2OC(=O)[C@H](C)[C@@H]21 (some centres not stated),> 100
3,C=C1C=C[C@@H](OC(=O)/C(C)=C/C)[C@@]2(C)CC[C@@H]3[C@@H](OC(=O)[C@]3(C)O)[C@H]12,> 100
4,C=C1[C@H]2O[C@H]2[C@@H](OC(=O)/C(C)=C/C)[C@@]2(C)CC[C@@H]3[C@@H](OC(=O)[C@@]3(O)COC(=O)/C(C)=C\C)[C@H]12,> 100

# Tested on: COLO 205
# Assay: Cytotoxicity against human COLO205 cells
# Type: functional, cell-based
# Settings: not given
# Method in brief: as §2
row,Structure (SMILES),IC50 [µg/mL]
1,C=C1[C@@H](OC(=O)C(C)CC)C=C[C@@]2(C)CC[C@@H]3[C@@H](OC(=O)[C@@H]3C)[C@H]12 (some centres not stated),> 100
2,C/C=C(\C)C(=O)O[C@H]1C[C@](C)(O)C2CC=C(C)[C@H]2[C@@H]2OC(=O)[C@H](C)[C@@H]21 (some centres not stated),> 100
3,C=C1C=C[C@@H](OC(=O)/C(C)=C/C)[C@@]2(C)CC[C@@H]3[C@@H](OC(=O)[C@]3(C)O)[C@H]12,> 100
4,C=C1[C@H]2O[C@H]2[C@@H](OC(=O)/C(C)=C/C)[C@@]2(C)CC[C@@H]3[C@@H](OC(=O)[C@@]3(O)COC(=O)/C(C)=C\C)[C@H]12,> 100
